Bioassay records from PubChem.
m5-HT2A agonist: mouse HTR2A agonism via beta-arrestin recruitment | actives 0.66% (n = 360,000) | CHO-K1 mHTR2A beta-arrestin complementation, luminescence; percent of 30 µM serotonin response | activation, % at 7.6 µM | P35363;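 active means activation above a run cutoff, the mean activation of all tested compounds plus 3 SD, cut at about 14% in these data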;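 further: 0% = plate median of compound wells and 100% = 30 µM serotonin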
MC4R antagonist: blocks human MC4R cAMP signaling; P32245; inhibition, % at 6.5 µM; MC4R-expressing cells, MTII-stimulated cAMP, LANCE TR-FRET; actives 0.48% (n = 360,000);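 active means inhibition above its plate's cutoff, the mean of tested wells on that plate plus 3 SD, cut at about 29% in these data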;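 further: 0% = Melanotan II alone and 100% = Melanotan II plus saturating MCL0020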
Target sequence (P32245 whole entry, looked up): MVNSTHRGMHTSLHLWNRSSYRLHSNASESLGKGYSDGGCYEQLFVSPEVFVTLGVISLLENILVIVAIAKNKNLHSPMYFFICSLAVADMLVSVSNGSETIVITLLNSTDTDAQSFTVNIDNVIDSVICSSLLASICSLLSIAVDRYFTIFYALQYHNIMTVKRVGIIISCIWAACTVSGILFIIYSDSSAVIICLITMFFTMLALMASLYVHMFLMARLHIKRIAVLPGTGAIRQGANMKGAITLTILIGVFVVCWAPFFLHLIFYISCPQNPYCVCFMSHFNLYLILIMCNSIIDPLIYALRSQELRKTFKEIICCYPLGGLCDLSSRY
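Material – human MC4R-expressing U2OS cells · Repeats – no replicates · Detection – TR-FRET with Eu-cAMP and labeled anti-cAMP, 671 nm · Times – compound 30 min, challenge 1 h, detection 1 h · Compound – single nominal compound dose of 6.5 µM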
AHR act: activates the human aryl hydrocarbon receptor; AHR-responsive luciferase reporter cells, luminescence; activation, % at 5 µM; actives 2.5% (n = 320,000); AID 2796; in the data active means activation above about 47%;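 further: 0% = vehicle wells and 100% = reference agonist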
MC4R barr agon: activates human MC4R beta-arrestin recruitment; P32245; U2OS MC4R beta-arrestin complementation, luminescence; percent of melanotan II response, DMSO zero; activation, % at 8.9 µM; actives 0.98% (n = 360,000); AID 540308;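 active means activation above a per-plate cutoff, the mean activation of sample wells on that plate plus 3 SD, cut at about 8% in these data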
FXN GAA850 act: increases GAA850 frataxin promoter reporter activity; HEK293 lucGAA850 FXN promoter luciferase reporter, 24 h; percent of 10 µM SAHA response; activation, % at 6 µM; actives 0.56% (n = 360,000); AID 540364;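 active means activation above the average of all compounds screened plus 3 SD, cutoff fixed separately per campaign, cut at about 7.5% in these data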;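 further: 0% = DMSO wells and 100% = 10 µM SAHA wells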
Starred values were filed as active, the others as inactive; / = no result given. Most compounds without a hit are left out; they make up all but 4.7% or so of the library.

SMILES	m5-HT2A agonist	MC4R antagonist	AHR act	MC4R barr agon	FXN GAA850 act
CC(Sc1nnc(NCc2ccccc2)s1)C(=O)Nc1ccc2c(c1)C(=O)c1ccccc1C2=O (centres undefined)	-1	28	50*	3	-7
Cc1ccc(NC(=S)NNC(=O)c2ccccc2OC(F)F)cc1	1	-2	102*	-3	-4
CCc1ccc2oc(-c3cc(N)ccc3O)nc2c1	-1	5	74*	4	4
CS(=O)(=O)c1ccccc1C(=O)Nc1cc(Cl)ccc1-n1cncn1	8	4	4	-2	2
CC1CCN(c2ccc3nnc(CCC(=O)N4CCN(c5ccc(F)cc5)CC4)n3n2)CC1	-1	1	1	-2	0
O=C(Nc1cccc2ccccc12)N1CC=C(c2ccccc2)CC1	9	-5	54*	-1	1
C=C(C)CSc1nc2ncc(Cl)cc2[nH]1	-1	4	14	2	1
COc1ccccc1OCCOc1ccc(/C=C2/C(=N)N3OC(C)=CC3=NC2=O)cc1OC	-3	12	0	19*	0
O=C(C1CC1)N1CCN(c2nc3ccccc3s2)CC1	0	19	-3	0	6
FC(F)(F)c1nc2cc3nc4ccccc4[nH]c3cc2n1	5	-11	55*	0	2
CS(=O)(=O)c1ccc2nc(NC(=O)c3cccc(Cl)c3)sc2c1	-3	-3	1	1	3
COc1ccc(C2Nc3ccccc3C(=O)N2NC(C)=O)c(OC)c1 (centres undefined)	7	2	0	0	-1
COc1ccc(F)c(CN2CCC(n3nccc3NC(=O)C3CCOC3)CC2)c1 (centres undefined)	5	2	3	-2	2
Cc1nn(CC(=O)Nc2ccc(Cl)cc2Cl)c(=O)c2ccccc12	5	-7	3	0	3
Clc1cccc(-c2noc3ncnc(Nc4ccc5c(c4)OCO5)c23)c1	0	5	55*	0	0
O=C(COc1ccc([N+](=O)[O-])cc1)Nc1ccc(NC(=O)c2ccccc2)cc1	9	11	-2	-3	-4
CCOc1ccccc1NC(=O)c1ccc2c(c1)C(=O)N(CC1CCCO1)C2=O (centres undefined)	1	5	73*	-1	0
CCN1CC(CN(C)Cc2nc(-c3ccco3)oc2C)CC1=O (centres undefined)	0	2	1	-3	0
COc1ccc(N2C(=O)CN=C2Nc2nc(C)cc(C)n2)cc1	-2	-6	76*	-1	-1
O=C(CC1Nc2ccccc2NC1=O)NCCc1ccccc1 (centres undefined)	-1	0	49*	-1	1
CN1/C(=C\C=Nc2ccc3ccccc3c2)C(C)(C)c2ccccc21	-8	-3	55*	0	0
CCCC(=O)Nc1nc2c(OC)ccc(OC)c2s1	0	7	68*	1	0
COc1ccc(C(=O)CNc2ccccc2C#N)cc1	0	12	6	8.3*	4
O=C(Nc1ccc(Cl)cc1)N1CCC(c2nc(-c3ccccc3Cl)no2)CC1	-3	21	2	9.0*	-1
CCn1nnnc1SCC(=O)Nc1ccc2c(c1)OCO2	-3	2	37	-2	1
SMILES	m5-HT2A agonist	MC4R antagonist	AHR act	MC4R barr agon	FXN GAA850 act
Cc1cc(C(=O)NNC(=O)c2ccc(Cl)c(S(N)(=O)=O)c2)c(C)o1	-2	0	0	-1	0
CN1CCc2nc(SCC(=O)Nc3ccc(F)cc3)c(C#N)cc2C1	/	/	67*	/	/
O=C(N/N=C/c1ccc([N+](=O)[O-])o1)c1cc(-c2ccncc2)nc2ccccc12	-6	-16	14	-2	-1
COc1cc2c(cc1OC)[C@@H](NC(=O)Cc1ccc(F)cc1)[C@H](OCc1ccccc1)C2	-2	1	/	-2	-2
O=C(CN1CCCC1)Nc1c2c(nc3ccccc13)N(Cc1ccccc1)CC2	-3	1	71*	1	-1
Cc1cc2nc(-c3ccc(SCC(=O)NC(C)C)nc3)[nH]c2cc1C	/	/	78*	/	/
O=C(COc1ccccc1Br)Nc1ccccc1C(F)(F)F	10	-2	2	9.4*	2
COc1ccc(-c2nc(-c3cccs3)c(-c3cccs3)[nH]2)cc1OC	3	2	50*	1	1
COc1ccc(/C=N/Nc2ncnc3c2[nH]c2ccccc23)c(OC)c1OC	5	8	72*	1	6
CCCCC1C(=O)N(c2ccccc2)N(c2ccc(O)cc2)C1=O (centres undefined)	8	-18	-3	-3	-10
Cc1ccc(Nc2nc(Cl)nc(N(C)C#N)n2)cc1	5	13	55*	1	1
Oc1ccccc1OCc1nc2ccccc2s1	-6	-5	-8	-3	3
COc1ccc(CCC(=O)OCC(=O)NC2CCCC2)cc1OC	-1	4	/	4	0
O=C(CN1CCOCC1)Nc1c2c(nc3ccccc13)N(Cc1ccccc1)CC2	0	5	55*	0	-2
COc1ccc(OC)c(NC(=O)c2cnn(-c3ccccc3)c2C)c1	2	1	76*	-3	0
O=S(=O)(NCCc1ccccc1)c1cccs1	-2	13	-2	1	1
O=C(Nc1ccc(Cl)cc1C(=O)Nc1ccccn1)c1ccco1	0	8	64*	-1	1
CCOC(=O)c1c(C)nc(C)c2c(=O)oc3ccccc3c12	0	-9	3	0	1
Fc1ccc(NC(=S)NNc2ncc(C(F)(F)F)cc2Cl)c(F)c1	-12	27	11	-7	-12
CCCN1CCN(C(=O)c2ccc(CS(=O)c3ccc(Br)cc3)o2)CC1 (centres undefined)	-11	6	/	1	1
CC(C)c1c(O)ccc2c1CC[C@H]1C(C)(C)CCC[C@]21C	45*	9	/	0	1
O=C(C(=O)N1CCN(c2ccccc2)CC1)c1ccccc1	4	/	/	/	/
O=C(CNc1cccc(C(F)(F)F)c1)N/N=C/c1cccc(Br)c1	5	2	101*	5	-1
COc1cc(NC(=O)C2C3C=CC(C3)C2C(=O)O)ccc1NC(=O)c1ccccc1 (centres undefined)	-1	10	56*	-2	-1
Cc1ccc(C)c(/C=N/n2cc(-c3ccccc3)[nH]c2=S)c1	0	1	62*	1	-1
Cc1ccc(Nc2nnc(SC/C(O)=C(\C#N)c3nc4ccccc4[nH]3)s2)c(C)c1	5	16	55*	-3	-1
CCc1cccc(OCCOC(=O)CNS(=O)(=O)c2ccc(NC(C)=O)cc2)c1	-4	23	/	1	2
COc1cc2c(cc1OC)/C(=C/C(=O)c1ccc(F)cc1)NCC2	-2	6	41	-1	4
